Screening data deposited in PubChem by several laboratories.
Hits are enriched below; roughly 2.1% of the tested compounds scored in any of these assays.
m5-HT2A agonist – activates the mouse 5-HT2A serotonin receptor; P35363; CHO-K1 mHTR2A beta-arrestin complementation, luminescence; percent of 30 µM serotonin response; activation, % at 7.6 µM; 0.66% of 360,000 active;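 active = activation above a run cutoff, the mean activation of all tested compounds plus 3 SD, cut at about 14% in these data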;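 note: 0% = plate median of compound wells and 100% = 30 µM serotonin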
Target sequence (P35363 whole entry, looked up): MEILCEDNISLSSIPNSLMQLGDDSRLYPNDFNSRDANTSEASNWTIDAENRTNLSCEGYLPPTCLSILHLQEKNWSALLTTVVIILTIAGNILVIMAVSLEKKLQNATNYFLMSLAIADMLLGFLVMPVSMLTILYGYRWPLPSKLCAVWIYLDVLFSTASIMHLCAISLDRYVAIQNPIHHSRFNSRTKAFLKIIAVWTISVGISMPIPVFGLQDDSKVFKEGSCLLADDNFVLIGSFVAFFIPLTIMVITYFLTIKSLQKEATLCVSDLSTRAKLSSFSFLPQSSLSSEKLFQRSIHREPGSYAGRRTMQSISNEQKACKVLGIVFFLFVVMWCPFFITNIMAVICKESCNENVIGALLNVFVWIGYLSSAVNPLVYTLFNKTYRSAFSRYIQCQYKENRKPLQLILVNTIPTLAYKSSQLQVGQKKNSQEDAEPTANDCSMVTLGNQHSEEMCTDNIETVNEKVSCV
EBI2 antag – antagonists of human EBI2 receptor; P32249; EBI2 beta-arrestin recruitment, luminescence, 7a,25-OHC stimulated; inhibition, % at 5 µM; 0.81% of 360,000 active; in the data active = inhibition above about 38%;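 note: enzyme fragment complementation signal reports receptor beta-arrestin coupling in cells; 0% = agonist plus DMSO wells and 100% = wells without agonist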
APJ antagonist – antagonists of human APJ apelin receptor; CHO-K1 APJ beta-arrestin complementation, luminescence; inhibition, % at 20 µM; 0.32% of 330,000 active; AID 2521;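 active = inhibition above about 40% at 20 µM, limit read from the data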;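 note: cells challenged with 10 nM apelin-13 agonist together with compound; plate controls were apelin-13 plus DMSO wells for no effect and DMSO wells lacking apelin-13 for full effect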
APJ ag – agonists of human APJ apelin receptor. P35414. CHO-K1 APJ PathHunter beta-arrestin, luminescence; 0% DMSO wells, 100% apelin. activation, % at 20 µM. 0.11% of 330,000 active. AID 2520;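 active = activation more than six SD over the plate average, tested at 20 µM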;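 note: 0% = DMSO alone and 100% = apelin-13 at 10 nM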
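Assay system: CHO-K1 cells stably expressing ProLink-tagged human APJ and arrestin–beta-gal acceptor. Compound dosing: 20 µM single point, 1% DMSO. Times: 16-18 h seeding, 90 min dark compound exposure, 60 min detection. Detection: beta-gal luminescence. Evaluation: APJ–arrestin association signal. Controls: negative DMSO alone, positive Apelin-13 at 10 nM.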
CCR6 antagonist – blocks CCL20-driven beta-arrestin recruitment at human CCR6; 0.49% of 340,000 active; P51684; CHO-K1 CCR6 PathHunter beta-arrestin, luminescence, CCL20-stimulated; inhibition, % at 20 µM; AID 493098;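 active = compounds whose inhibition of the agonist-driven luminescence signal at 20 µM reaches about 50%, limit read from the data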;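 note: cells stimulated with CCL20 at 14 nM final; plate controls were DMSO with CCL20 for no effect and DMSO without agonist for full effect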
CXCR6 inh – inhibitors of human CXCR6 receptor. CHO-K1 PathHunter CXCR6 beta-arrestin, luminescence. AID 602244. inhibition, % at 20 µM. O00574. 0.36% of 360,000 active; in the data active = inhibition above about 34%, passing the limit was not always enough;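 note: antagonist mode with CXCL16 agonist at 10 nM final; 0% = 10 nM CXCL16 with DMSO and 100% = unstimulated wells without agonist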
OPRM1 ag – OPRM1 agonism in mouse HTR2A counterscreen; activation, % at 9.3 µM; AID 624380; U2OS OPRM1 beta-arrestin PathHunter, luminescence; DMSO 0%, DAMGO 9.3 µM 100%; shares compounds with m5-HT2A agonist; 5.3% of 2,300 active;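 active = mean activation above the mean of DMSO-only wells plus 3 SD, cut at about 0.5% in these data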
HTR2A ag conf – confirmation of mouse HTR2A serotonin receptor agonists | shares compounds with m5-HT2A agonist | CHO-K1 PathHunter beta-arrestin recruitment, luminescence; DMSO 0%, 30 µM serotonin 100% | activation, % at 7.6 µM | 19% of 2,300 active | AID 624381;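 active = mean activation across triplicates above the hit threshold derived in the original primary screen, cut at about 15% in these data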
EBI2 antag conf – confirmation of human EBI2 receptor antagonists. shares compounds with EBI2 antag. EBI2 beta-arrestin luminescence, 7a,25-OHC antagonism. inhibition, % at 5 µM. 29% of 2,400 active;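 active = inhibition of at least 50%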
EBI2 agonist – activates EBI2, counter-screen for EBI2 antagonists | EBI2-expressing cells, agonist mode, luminescence, 60 min; 0% vehicle, 100% 7α,25-dihydroxycholesterol control | shares compounds with EBI2 antag | activation, % at 5 µM | 2,400 tested, under 10 active | AID 652000;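 active = activation of at least 50%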
bGal counter – inhibits E. coli beta-galactosidase, counter-screen for EBI2 antagonists. shares compounds with EBI2 antag. purified beta-galactosidase, luminescent Galacton Star, 15 min. inhibition, % at 5 µM. 1% of 2,400 active. AID 652176;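 active = replicate-average signal at least 3 plate SD below neutral wells, shown as high inhibition, flagging enzyme-inhibiting false positives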;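 note: 0% = DMSO wells with enzyme and 100% = wells lacking enzyme; higher means stronger loss of beta-gal luminescence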
The depositor's hits bear a star; / = not tested or not shown.

SMILES | m5-HT2A agonist | EBI2 antag | APJ antagonist | APJ ag | CCR6 antagonist | CXCR6 inh | OPRM1 ag | HTR2A ag conf | EBI2 antag conf | EBI2 agonist | bGal counter
Cc1ccc(OCC(=O)N2CCN(Cc3ccc4c(c3)OCO4)CC2)cc1C | 3 | 71* | 0 | -3 | -3 | -3 | / | / | 57* | 0 | -13
COc1ccc(OCC(=O)N2CCN(Cc3c[nH]c4ccccc34)CC2)cc1 | 26* | 47* | / | / | -11 | 1 | -1 | 16* | 29 | 2 | 2
CC(C)C1C(C#N)=C(N)Oc2c1c(=O)oc1ccccc21 (centres undefined) | -3 | -1 | / | / | / | 0 | / | / | / | / | /
O=[N+]([O-])c1ccc(N2CCCNCC2)c2ncccc12 | 38* | -4 | -54 | 9 | -1 | -3 | -1 | 22* | / | / | /
O=C(O)c1nn(Cc2ccc(Cl)cc2)c2ccccc12 | 15* | 7 | / | / | / | 3 | 0 | 0 | / | / | /
COC(=O)C1=C(c2cc3ccccc3s2)C[C@@H]2CC[C@H]1N2C(=O)N1CCC(C)CC1 | -10 | 0 | 14 | 2 | 33 | 24 | / | / | / | / | /
Cc1cccc(OCC(=O)N2CCN(Cc3ccncc3)CC2)c1 | 3 | -13 | 7 | -2 | 3 | -21 | / | / | / | / | /
O=C(Cc1ccccc1)N1CCN(Cc2ccc(Cl)cc2)CC1 | 1 | 14 | / | / | -1 | 5 | / | / | / | / | /
COc1ccc(OCC(=O)N2CCN(C/C=C/c3ccccc3)CC2)cc1 | 2 | 93* | -5 | 2 | 10 | -10 | / | / | 77* | 0 | -8
O=C1NC(=S)SC1=Cc1ccc(N(CCCl)CCCl)cc1 | 4 | 2 | / | / | 45 | 25 | / | / | / | / | /
CC1(C)CC[C@]2(C)CC[C@]3(C)C4C[C@@H]5OO[C@@]6(O5)C(CCCC6(C)C)[C@]4(C)CC[C@@]3(C)C2C1 (some centres undefined) | -5 | -3 | -24 | -2 | 1 | 3 | / | / | / | / | /
CCc1ccc(CNCCc2c[nH]c3ccccc23)cc1 | 16* | -8 | 3 | -1 | -14 | -5 | 0 | 9 | / | / | /
O=C(COc1ccccc1)N1CCN(C/C=C/c2ccccc2)CC1 | -6 | 72* | 4 | -3 | -7 | -1 | / | / | 60* | 0 | -16
OCC[n+]1c2ccccc2nc2ccc(N3CCOCC3)cc21 | -7 | -9 | 11 | -1 | -3 | -10 | / | / | / | / | /
CCCCOC(=O)c1ccccc1C(=O)OCc1ccccc1 | -5 | 15 | 12 | -4 | 18 | 7 | / | / | / | / | /
O=C(COc1ccc2ccccc2c1)N1CCN(CC2CC3C=CC2C3)CC1 (centres undefined) | -4 | 85* | 0 | -3 | 3 | -7 | / | / | 63* | -1 | -4
c1ccc2nc(N3CCNCC3)ccc2c1 | 51* | -3 | 9 | -4 | -10 | 3 | -1 | 38* | / | / | /
CCCN(CCC)[C@@H]1CCc2cccc(O)c2C1 | 58* | 4 | 10 | -7 | -7 | 9 | 0.8* | 126* | / | / | /
CCCN1CCC[C@@H]2Cc3[nH]ncc3C[C@H]21 | 42* | 5 | 17 | -3 | 10 | -7 | -1 | 171* | / | / | /
O=C(c1ccccc1)C1NC1c1ccccc1 (centres undefined) | 3 | -2 | 11 | 0 | 8 | 6 | / | / | / | / | /
